Only some compounds are listed: those with a hit (about 1.3% of all), similar ones and a draw of the others.
Wee1 stabilizer – inhibitors of human Wee1 degradation; P30291; HeLa Luc-Wee1K328M stability, luciferase luminescence; 100% = proteasome inhibitor MG132 effect; reporter increase, % at 5 µM; 1.2% of 220,000 active;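 active = activation above the mean of all tested compounds plus 3 SD, set per screening run, cut at about 8.8% in these data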;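 also: cells exposed to compound for 20 h before luminescence read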
Pf gametocyte – kills late stage P. falciparum gametocytes. P. falciparum stage V gametocytes, ATP luminescence, 24 h. inhibition, % at 10.9 µM. 0.065% of 150,000 active. AID 743093;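 active = inhibition above the mean plus 3 SD of compounds within the control limits, set per campaign, cut at about 38% in these data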
Hsp70 act – transcriptional activators of Hsp70; HeLa Hsp70 promoter luciferase reporter, luminescence; scaled: vehicle 0, proteasome-inhibitor control 100%; 0.04% of 200,000 active; AID 1203; activation, % at 10 µM;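 active = activation above the mean across all tested compounds plus 3 SD, cutoff set per campaign, cut at about 5.5% in these data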
MDM2 E3 inh – blocks human Mdm2 ubiquitin ligase activity; Q00987; 0.11% of 210,000 active; cell-based MDM2 ubiquitination luciferase reporter, 2 h; 0 = plate control, 100 = twice control, blank-subtracted; signal enhancement, % at 5 µM;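 active = signal enhancement of 30% or more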;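 also: luminescence tracks abundance of the self-degrading MDM2-luciferase fusion protein; higher signal means inhibition of MDM2 E3 ligase activity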
Target sequence (Q00987 whole entry, looked up, the tested form may be a part): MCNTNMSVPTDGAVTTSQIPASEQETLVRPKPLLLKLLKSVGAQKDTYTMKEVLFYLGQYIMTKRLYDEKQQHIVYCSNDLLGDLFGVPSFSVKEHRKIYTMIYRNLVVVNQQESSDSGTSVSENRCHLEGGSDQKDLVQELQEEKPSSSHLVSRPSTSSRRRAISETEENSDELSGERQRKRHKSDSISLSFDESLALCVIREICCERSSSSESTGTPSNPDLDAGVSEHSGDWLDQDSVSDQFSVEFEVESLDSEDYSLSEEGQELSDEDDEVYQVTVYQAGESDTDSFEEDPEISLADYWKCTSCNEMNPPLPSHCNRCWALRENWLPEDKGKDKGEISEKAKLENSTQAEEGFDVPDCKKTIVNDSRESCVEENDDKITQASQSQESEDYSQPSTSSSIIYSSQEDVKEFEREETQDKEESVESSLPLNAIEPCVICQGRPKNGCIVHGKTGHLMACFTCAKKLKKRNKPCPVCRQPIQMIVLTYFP
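System: stable MDM2–luciferase fusion reporter cells / Input: 2000 cells seeded into each well / Schedule: 4 h settle plus 2 h compound, 37 °C / Compound: single-point 5 µM / Buffer or medium: cells held in DMEM / Benchmarks: control and blank well means / Evaluation: percent signal gain over controls, blank-subtracted / Measured by: luciferase luminescence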
Wee1 degr conf – confirmation of human Wee1 degradation inhibitors. shares compounds with Wee1 stabilizer. HeLa Luc-Wee1K328M degradation, luminescence; vehicle 0%, proteasome-blocked wells 100%. activation, % at 5 µM. 4% of 1,100 active. AID 1410; in the data active = activation above about 8.9%
Hits are given with their value; n = inactive; x = no result given.

SMILES	Wee1 stabilizer	Pf gametocyte	Hsp70 act	MDM2 E3 inh	Wee1 degr conf
COc1cccc(CNCc2cccnc2)c1OCc1ccccc1	13	n	n	n	n
CCc1ccc2c(c1)cc(C)c1nnc(SCC(=O)Nc3cc(OC)c(OC)cc3C(=O)O)n12	n	n	n	n	x
Cc1nn(C)cc1/C=N/NC(=O)Cn1cncn1	n	n	x	n	x
Cn1c(=O)c2[nH]c(N=NNc3ccccc3F)nc2n(C)c1=O	n	n	x	n	x
CC(C)(C)c1ccc(-n2nc(C(N)=O)c(O)cc2=O)cc1	n	n	n	n	x
Cc1cc2cc(CNC(=O)NC3CCCCC3)ccc2[nH]1	n	x	n	x	x
COc1ccc(Cl)cc1N(CC(=O)N1CCCCCC1)S(C)(=O)=O	x	n	x	x	x
Cc1ccc(NC(=O)CN2CCN(C)CC2)cc1Br	x	n	x	x	x
O=C(NCC(c1cccnc1)N1CCOCC1)NC1CCCCC1 (centres undefined)	n	n	n	n	x
COc1ccc(-n2cccc2/C=C2/NC(=O)N(c3cccc(Cl)c3)C2=O)cc1	8.9	n	n	n	x
CC1(C)CC(=O)C2=C(C1)OC(N)=C(C#N)C2c1cc2c(cc1[N+](=O)[O-])OCO2 (centres undefined)	11.2	n	n	n	n
COC(=O)CC1=NN(c2ccc(OC)cc2)C(=O)C1	12	n	n	n	n
CC(=O)c1cccc(NC(=O)N2CCC(c3ccc(C)cc3)C2)c1 (centres undefined)	13.5	n	n	n	n
O=C(CN1CCN(c2ccccn2)CC1)N1CC(O)CO1 (centres undefined)	18	n	n	n	n
Cc1cccc(OCc2nc(-c3ccccn3)n[nH]2)c1	n	n	n	n	x
CN(C)S(=O)(=O)c1cccc(NC(=O)CNCC2CCCCC2)c1	12.0	n	n	n	n
CCN(c1ccc2c(c1)OCO2)S(=O)(=O)c1cc(Br)cc2c1N(C(C)=O)CC2	n	n	n	n	x
Clc1ccc(Nc2nc(C3CC3)cs2)cc1	12	x	n	n	n
Cc1ccc(CN2CCN(Cc3nc4c(s3)CCCC4)CC2CCO)cc1 (centres undefined)	n	n	n	n	x
O=C1CNC(=O)N1Cc1ccc(Br)cc1	n	x	n	n	x
O=C(c1ccc2ccccc2c1)C1CCCN(S(=O)(=O)c2cccnc2)C1 (centres undefined)	n	n	n	n	x
Cc1nc2n(n1)C(O)c1cc([N+](=O)[O-])ccc1S2 (centres undefined)	n	x	n	n	x
Nc1[nH]n(-c2ccccc2)c(=O)c1N=Nc1ccc2c(c1)OCO2	12	n	x	x	n
c1ccc(Nc2nc(-c3cccnc3)cs2)nc1	n	x	n	n	x
COc1cccc(=O)c2c(C)n(C)c(C)c12	n	38.8	n	n	x
SMILES	Wee1 stabilizer	Pf gametocyte	Hsp70 act	MDM2 E3 inh	Wee1 degr conf
Cc1cccc(C(C)C)c1NC(=O)c1cc2ccccc2o1	x	n	x	x	x
N#Cc1cccc(NC(=O)CSc2nnc(-c3n[nH]c4ccccc34)o2)c1	21.5	n	n	n	n
CCCCCCCC1(C)NC(=O)N(c2ccccc2)N1 (centres undefined)	13.8	x	n	n	n
COc1ccc(C(=O)COc2ccc(F)cc2)c(O)c1	18	n	x	x	n
CC(=O)c1c(COC(=O)c2ccc(C)cc2)nc2ccccc2[n+]1[O-]	16.4	n	x	n	n
O=C(CSCc1ccccc1)Nc1ccc2c(c1)OCO2	12.1	x	n	n	n
N#Cc1ccccc1OCC(=O)NC(=O)NCc1ccccc1	15	n	n	n	n
O=C(NCCN1CCCC1=O)Nc1ccccc1	n	n	n	n	x
O=C(O)c1cccc(-n2cccc2/C=C2/NC(=O)N(c3cccc(Cl)c3)C2=O)c1	n	n	x	n	x
CCn1ncc(Br)c1C(=O)Nc1cccc(F)c1	13.3	n	n	n	n
Clc1ccc(C2=CSC3=NCCN23)c(Cl)c1	x	n	x	x	x
Cc1ccc2nc(N(CCCN(C)C)C(=O)c3sc4ccccc4c3Cl)sc2c1	n	n	n	n	x
CNC(=O)CNC(=O)Nc1ccc(Cl)c(Cl)c1	n	x	n	n	x
Cc1ccc(Nc2c(F)c(F)c(F)c(F)c2C(=O)O)cc1	13	n	n	n	x
CCc1ccccc1NC(=S)N1N=CCC1c1ccccc1 (centres undefined)	8.8	n	n	n	x
Cc1cccc(C)c1NC(=O)c1c(-c2ccccc2)noc1C	11	x	n	n	n
O=C(Cc1ccc(Cl)cc1)Nc1ccc(S(=O)(=O)Nc2cnc3ccccc3n2)cc1	11.5	n	n	n	n
NS(=O)(=O)c1ccc(CCNCc2ccccc2OCc2ccc(Cl)cc2)cc1	x	n	x	x	x
COc1cc(C2Nc3ccc4ncccc4c3C3=C2C(=O)CCC3)cc(OC)c1OC (centres undefined)	n	n	n	n	x
CCOc1ccccc1NC(=O)Nc1cnccn1	17	n	n	n	n
Cc1ccc(Nc2nc(C3CC3)cs2)cc1	n	x	n	n	x
O=C(NC(CO)(CO)CO)c1coc(=O)c(Br)c1	n	x	n	n	x
Oc1ccc(Cl)cc1CNCc1cccc2ccccc12	x	n	x	x	x
COc1ccc(Cl)c2c1[nH]c1nc(SCc3cccnc3)nnc12	12.7	n	n	n	n
Cc1ccc(S(=O)(=O)NCc2ccncc2)cc1	n	x	n	n	x
SMILES	Wee1 stabilizer	Pf gametocyte	Hsp70 act	MDM2 E3 inh	Wee1 degr conf
CCS(=O)(=O)N1Cc2ccccc2CC1C(=O)Nc1ccc(F)cc1 (centres undefined)	14.6	n	x	x	n
CC(C)c1nnc(SCC(=O)NCc2ccc3c(c2)OCO3)n1C	12	x	n	n	n
Cn1c(=O)c(=O)n(C)c2cc(S(=O)(=O)N3CCCC3C(=O)NCc3ccco3)ccc21 (centres undefined)	9.0	n	x	x	x
CC(=O)Nc1ccc(S(=O)(=O)NCc2ccncc2)cc1	11.8	n	n	n	n
COc1ccc(NC(=O)C2CCCN(S(C)(=O)=O)C2)cc1Cl (centres undefined)	x	n	x	x	x
CCCCCOCC1CC(C/C(C)=N/NC(N)=O)(C(=O)OCC)C(=O)O1 (centres undefined)	n	n	x	n	x
COc1ccc(Br)cc1CNC(=O)CCCc1cn(C)c2ccccc12	11.1	x	n	x	n
O=C(/C=C/c1ccccc1F)c1cccc([N+](=O)[O-])c1	n	n	n	n	x
O=C(Nc1ccc(N2CCN(C(=O)c3ccc(Cl)cc3)CC2)cc1)c1ccc([N+](=O)[O-])o1	n	n	n	n	x
CC(=O)c1cccc(NC(=O)CSc2ccc(-c3ccc4c(c3)OCO4)nn2)c1	n	n	n	n	x
CNc1nc(-c2ccc3c(c2)CCN3C(=O)c2ccccc2F)cs1	11.3	x	n	n	n
CCN(CC)C(=O)C(=O)c1ccn(-c2c(C)csc2C(=O)OC)c1	n	n	n	n	x
CCN(CC)CC(=O)NN(Cc1ccccc1)c1ccccc1	11.1	n	x	n	n
COC(=O)c1ccc(/C=N/NC(=O)c2ccccc2Cl)cc1	n	x	n	n	x

Screening results (PubChem BioAssay)
